Screening data from PubChem.
pPAFAH FP inh: pPAFAH enzyme inhibitors, primary screen, biochemical, fluorescence polarization, human; actives 1.5% (n = 330,000); Platelet-activating factor acetylhydrolase (Homo sapiens), Q13093; inhibition, % at 3.39 µM; recombinant pPAFAH, FP-rhodamine probe fluorescence polarization;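 active means inhibition above the mean inhibition across the screen plus 3 SD, cut at about 25% in these data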;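 further: inhibitors block binding of the rhodamine activity-based probe so polarization drops; 0% = enzyme with DMSO and 100% = wells lacking pPAFAH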
PAFAH1B3 inh: PAFAH1B3 enzyme inhibitors, primary screen, biochemical, fluorescence polarization, human | Platelet-activating factor acetylhydrolase IB subunit alpha1 (Homo sapiens), Q15102 | recombinant PAFAH1B3, FP-rhodamine probe | inhibition, % at 3.39 µM | actives 0.28% (n = 340,000);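 active means inhibition above the screen-wide average of all tested compounds plus 3 SD, cut at about 25% in these data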;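 further: 0% = enzyme with DMSO only and 100% = wells lacking PAFAH1B3 protein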
Target sequence (Q15102 whole entry, looked up): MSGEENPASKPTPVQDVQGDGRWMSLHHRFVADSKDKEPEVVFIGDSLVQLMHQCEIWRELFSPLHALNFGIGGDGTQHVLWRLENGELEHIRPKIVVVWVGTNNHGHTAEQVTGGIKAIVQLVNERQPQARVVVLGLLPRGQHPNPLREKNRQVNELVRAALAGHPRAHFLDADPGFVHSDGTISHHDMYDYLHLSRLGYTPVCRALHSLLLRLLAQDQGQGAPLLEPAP
PAFAH1B2 FP inh: PAFAH1B2 enzyme inhibitors, primary screen, biochemical, fluorescence polarization, human; actives 1.2% (n = 340,000); AID 492953, 2010; recombinant PAFAH1B2, FP-rhodamine activity probe; inhibition, % at 3.39 µM;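 active means inhibition above the mean of all tested compounds plus 3 SD, cut at about 24% in these data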;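 further: 0% = enzyme with DMSO and 100% = wells lacking PAFAH1B2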
PAFAH2 inh: PAFAH2 enzyme inhibitors, primary screen, biochemical, fluorescence polarization, human; Platelet-activating factor acetylhydrolase 2, cytoplasmic (Homo sapiens), Q99487; recombinant PAFAH2, FP-rhodamine activity probe; inhibition, % at 3.39 µM; actives 0.99% (n = 340,000);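 active means inhibition above the mean over all tested compounds plus 3 SD, cut at about 30% in these data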;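 further: inhibitors block probe labeling of enzyme so polarization drops; 0% = enzyme with DMSO and 100% = wells lacking PAFAH2 protein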
ARFGAP1 inh: inhibitors of rat ARFGAP1 GAP activity, primary screen, biochemical, fluorescence polarization, GDP tracer | ADP-ribosylation factor GTPase-activating protein 1 (Rattus norvegicus), Q62848 | Arfgap1-stimulated ARF1 GTP hydrolysis, GDP FP detection | inhibition, % at 16.5 µM | actives 0.26% (n = 360,000) | AID 651572, 2012;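 active means inhibition above a per-plate limit, mean inhibition of low control wells plus 3 SD, cut at about 25% in these data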;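 further: 0% = DMSO wells with enzyme and 100% = wells lacking Arfgap1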
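Replicates: Single well per compound | Assay system: Truncated rat Arfgap1 GAP domain | Control set: No-Arfgap1 wells (100%) versus DMSO full-reaction wells (0%) | Times: Enzyme reaction 120 min at 25 °C after 20 min preincubation | Reagent: Human ARF1(Δ1-17)-GTP substrate | Measured by: Tracer-displacement fluorescence polarization with EDTA stop, 620/688 nm | Measure: Percent inhibition of Arfgap1-stimulated GTP hydrolysis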
ASAP1 GAP inh: inhibitors of human ASAP1 ArfGAP activity, primary screen, biochemical, fluorescence polarization; Arf-GAP with SH3 domain, ANK repeat and PH domain-containing protein 1 (Homo sapiens), …; actives 0.19% (n = 360,000); inhibition, % at 16.5 µM; AID 624377, 2012; ASAP1-stimulated ARF1 GTP hydrolysis, GDP FP detection; in the data active means inhibition above about 25%;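 further: 0% = vehicle with enzyme and substrate and 100% = no enzyme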
Target sequence (Q9ULH1 325-724 limits assumed): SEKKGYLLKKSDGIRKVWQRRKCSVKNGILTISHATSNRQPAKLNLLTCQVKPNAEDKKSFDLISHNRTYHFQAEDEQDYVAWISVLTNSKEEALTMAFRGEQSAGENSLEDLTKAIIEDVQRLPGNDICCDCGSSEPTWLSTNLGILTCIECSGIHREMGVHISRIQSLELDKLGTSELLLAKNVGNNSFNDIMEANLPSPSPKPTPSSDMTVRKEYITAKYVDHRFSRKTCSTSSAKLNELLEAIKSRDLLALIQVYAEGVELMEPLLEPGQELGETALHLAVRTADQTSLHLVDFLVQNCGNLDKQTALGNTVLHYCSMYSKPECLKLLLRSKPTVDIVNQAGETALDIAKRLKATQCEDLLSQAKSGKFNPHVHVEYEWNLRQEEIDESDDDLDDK
The depositor's hits bear a star; . = not tested or not shown. Shown are actives, neighbours in structure and some others; about 2.8% of the full set was active somewhere.

SMILES	pPAFAH FP inh	PAFAH1B3 inh	PAFAH1B2 FP inh	PAFAH2 inh	ARFGAP1 inh	ASAP1 GAP inh
CCC(=O)Nc1nc(C)c(-c2csc(Nc3ccccn3)n2)s1	26*	9	0	17	7	-1
O=C(O)c1ccc(Nc2nc3ccccc3nc2NS(=O)(=O)c2ccc(F)cc2)cc1	16	9	7	7	-8	0
COC(=O)[C@@]1(C)[C@H]2C(=O)N(C)C(=O)[C@H]2[C@H]2CN=C(SCc3ccc(Cl)cc3)N21	4	1	29*	-2	-4	-12
COC(=O)/C(=C/Nc1ccccc1)[N+](=O)[O-]	6	7	4	-5	12	-4
Oc1ccc(-c2c(-c3ccsc3)sc3ccccc23)cc1	29*	2	2	1	-1	-2
Cn1c2ccccc2c2cc(/C=N/NC(=O)c3ccc(O)cc3O)ccc21	31*	33*	23	-22	.	.
O=C(Nc1ccncc1)c1cc2ccccc2cc1O	10	10	10	7	4	2
Cc1cccc(C)c1N1C(=O)[C@@H]2C(c3ccccc3Cl)=NO[C@@H]2C1=O	3	-4	11	3	-1	-2
CCc1ccc2c(c1)NC(=O)C2(C)Cc1ccccc1Cl (stereo unspecified)	.	.	.	.	-2	7
Cc1ccc(S(=O)(=O)Nc2ccccc2-c2ccccc2NS(=O)(=O)c2ccc(C)cc2)cc1	25*	-6	59*	10	-8	-14
CCOc1ccccc1NC(=O)COC(=O)/C=C/c1cccs1	-1	6	1	25	-2	9
COc1ccccc1NC1=NCC(=O)N1Cc1ccccc1	-1	1	1	-8	2	-11
CNCc1ccccc1Sc1cc(O)ccc1O	25*	5	1	1	-4	-1
O=C(COC(=O)c1cnccn1)c1ccc(Br)cc1	-4	4	26*	3	5	-2
O=C(NCc1ccccc1)C1c2ccccc2OCC(=O)N1Cc1ccc2c(c1)OCO2 (stereo unspecified)	.	.	.	.	-3	1
Cc1cccc(C)c1OCc1cc(C(=O)N2CCN(c3ccc(F)cc3)CC2)no1	3	0	3	10	12	15
COc1cc(/C=C2\CCc3c2nc2ccccc2c3C(=O)O)cc(OC)c1OC	32*	11	-1	18	-12	1
CCCCC(O)(c1ccc(OC)cc1)C(CN1CCOCC1)c1ccccc1 (stereo unspecified)	-3	9	24*	-4	5	3
FC(F)(F)c1ccc2c(c1)N1CCCC1CN2 (stereo unspecified)	5	4	4	10	-2	-5
Cc1ccsc1C(=O)OCC(=O)Nc1ccc(Cl)cc1C(F)(F)F	33*	1	3	51*	1	-1
CC1C/C(=C/c2ccco2)C(=O)/C(=C/c2ccco2)C1 (stereo unspecified)	48*	.	.	.	.	.
C[C@H](NS(=O)(=O)OCC(Cl)(Cl)Cl)C1CC1c1ccccc1 (stereo partly specified)	26*	-7	32*	5	7	-8
Oc1ccc(NCc2cccs2)cc1	28*	8	3	-9	8	0
NS(=O)(=O)c1ccc(NC(=O)COC(=O)c2ccc3c(c2)OCCO3)cc1	0	4	2	-11	3	-18
C=C(C)COc1ccc2c3c(c(=O)oc2c1OCC(=C)C)CCC3	31*	0	6	67*	-5	6
SMILES	pPAFAH FP inh	PAFAH1B3 inh	PAFAH1B2 FP inh	PAFAH2 inh	ARFGAP1 inh	ASAP1 GAP inh
CC(=O)C[C@H](O)CC(=O)[C@H]1OC(=O)CCCCCCCCc2ccccc21	-1	-10	37*	-6	13	6
CCOC1=C2CN(S(=O)(=O)c3ccc(C)cc3)C(c3ccccc3)CC2N(S(=O)(=O)c2ccccc2Cl)C(c2ccccc2)C1 (stereo unspecified)	.	.	.	.	4	-5
COc1ccccc1CNC(=O)CN(C)CC(=O)Nc1ccc(F)c(F)c1F	-2	8	4	6	3	-10
CC1CCCC(C)N1C(=O)COC(=O)CSc1ccc(C(N)=O)cc1[N+](=O)[O-] (stereo unspecified)	-2	8	10	3	1	-6
COc1ccccc1CNC(=O)N1CCN(S(=O)(=O)c2ccccc2)CC1	2	9	8	-2	6	-1
O=C(COc1ccc(S(=O)(=O)NC2CCCCC2)cc1)NCCC1=CCCCC1	28*	-2	2	7	1	-14
O=C(NCCCO)C(=O)NCCc1ccc(Cl)cc1	2	6	28*	1	-1	-1
COc1ccccc1C(=O)NCCC(=O)N1CCCC(C)C1 (stereo unspecified)	1	-2	-1	-1	4	1
O=C1CSC(c2cccc([N+](=O)[O-])c2)N1C1CC2CCC1C2 (stereo unspecified)	0	-2	24*	2	-2	-7
CSc1ncccc1C(=O)OCC(=O)NC1CCS(=O)(=O)C1 (stereo unspecified)	-4	-3	0	6	-7	-13
COc1ccc(OCC(=O)OCC(=O)Nc2cc(S(=O)(=O)N3CCOCC3)ccc2Cl)cc1	29*	9	5	3	3	23
COC(=O)C1=C(C)N(CCCC(=O)O)C(=O)NC1c1cc2c(cc1[N+](=O)[O-])OCO2 (stereo unspecified)	30*	8	6	12	6	0
CCc1nc2ccc(C(=O)NCCc3ccccn3)cn2c1N(C)Cc1cccs1	.	.	.	.	-6	4
O=C(O)c1cc(N/N=C/C(Cl)=C/c2ccccc2)ccc1Cl	13	10	5	-1	-21	-2
Oc1ccc(C23CC4CC(CC(C4)C2)C3)cc1O	24	4	61*	8	-7	8
CC(C)(C)c1cc(=O)[nH]c(SCc2ccccc2)n1	31*	1	21	14	2	10
